{"source": "ChEMBL document CHEMBL1143208", "about": "“Structure and property based design of factor Xa inhibitors: biaryl pyrrolidin-2-ones incorporating basic heterocyclic motifs” (Bioorg Med Chem Lett, 2008)", "key": {"[1]": {"assay": "Distribution coefficient, log D of the compound", "assay_type": "physicochemical", "details": "chromatographic hydrophobicity index (CHI) at pH 7.4", "how_it_was_run": "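Measured hydrophobicity expressed as a chromatographic hydrophobicity index (CHI) logD at pH 7.4.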"}, "[2]": {"assay": "Half life in Sprague-Dawley rat", "assay_type": "ADME, organism-based", "details": "in vivo", "how_it_was_run": "(§1)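 Male Sprague–Dawley rats dosed intravenously and orally, with pharmacokinetic parameters derived from both routes.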"}, "[3]": {"assay": "Plasma clearance in Sprague-Dawley rat", "assay_type": "ADME, organism-based", "how_it_was_run": "as §1"}, "[4]": {"assay": "Volume of distribution at steady state in Sprague-Dawley rat", "assay_type": "ADME, organism-based", "details": "in vivo, read-out: Vdss", "how_it_was_run": "as §1"}, "[5]": {"assay": "Oral bioavailability in Sprague-Dawley rat", "assay_type": "ADME, organism-based", "details": "in vivo", "how_it_was_run": "as §1"}, "[6]": {"assay": "Dissociation constant, pKa of the compound", "assay_type": "physicochemical"}}}
{"smiles": "C/C(=C\\S(=O)(=O)NC1CCN(c2ccc(-n3ccnc3CN(C)C)cc2F)C1=O)c1ccc(Cl)s1", "note": "(configuration not stated)", "values": [{"measurement": "logD", "setting": "[1]", "value": 2.44}, {"measurement": "half-life", "setting": "[2]", "value": 48, "unit": "min"}, {"measurement": "clearance", "setting": "[3]", "value": 18, "unit": "mL/min/kg"}, {"measurement": "Vd", "setting": "[4]", "value": 0.7, "unit": "L/kg"}, {"measurement": "bioavailability", "setting": "[5]", "value": 16, "unit": "%"}]}
{"smiles": "O=C1C(NS(=O)(=O)/C=C/c2ccc(Cl)s2)CCN1c1ccc(-n2ccnc2CN2CCOCC2)cc1F", "note": "(configuration not stated)", "values": [{"measurement": "logD", "setting": "[1]", "value": 2.28}, {"measurement": "pKa", "setting": "[6]", "value": 5.75}]}
{"smiles": "O=C1C(NS(=O)(=O)/C=C/c2ccc(Cl)s2)CCN1c1ccc(-n2ccnc2CN2CCCC2)cc1F", "note": "(configuration not stated)", "values": [{"measurement": "logD", "setting": "[1]", "value": 2.21}, {"measurement": "pKa", "setting": "[6]", "value": 7.95}]}
{"smiles": "CN(C)Cc1nccn1-c1ccc(N2CCC(NS(=O)(=O)c3ncc(-c4ccc(Cl)s4)s3)C2=O)c(F)c1", "note": "(configuration not stated)", "values": [{"measurement": "logD", "setting": "[1]", "value": 2.75}]}
{"smiles": "O=C1C(NS(=O)(=O)/C=C/c2ccc(Cl)s2)CCN1c1ccc(-n2ccnc2CN2CCC(F)C2)cc1F", "note": "(configuration not stated)", "values": [{"measurement": "logD", "setting": "[1]", "value": 2.58}]}
{"smiles": "CNCc1nccn1-c1ccc(N2CCC(NS(=O)(=O)/C=C/c3ccc(Cl)s3)C2=O)c(F)c1", "note": "(configuration not stated)", "values": [{"measurement": "logD", "setting": "[1]", "value": 1.7}]}
{"smiles": "CN(C)Cc1ccn(-c2ccc(N3CCC(NS(=O)(=O)c4cc5ccc(Cl)cc5s4)C3=O)c(F)c2)n1", "note": "(configuration not stated)", "values": [{"measurement": "logD", "setting": "[1]", "value": 2.4}]}
{"smiles": "CN(C)Cc1nccn1-c1ccc(N2CCC(NS(=O)(=O)c3ccc4[nH]cc(Cl)c4c3)C2=O)c(F)c1", "note": "(configuration not stated)", "values": [{"measurement": "logD", "setting": "[1]", "value": 1.76}]}
{"smiles": "CN(C)Cc1nocc1-c1ccc(N2CCC(NS(=O)(=O)/C=C/c3ccc(Cl)s3)C2=O)c(F)c1", "note": "(configuration not stated)", "values": [{"measurement": "logD", "setting": "[1]", "value": 3.29}]}
{"smiles": "C/C(=C\\S(=O)(=O)NC1CCN(c2ccc(-n3cnc(CN(C)C)c3)cc2F)C1=O)c1ccc(Cl)s1", "note": "(configuration not stated)", "values": [{"measurement": "logD", "setting": "[1]", "value": 1.64}]}
{"smiles": "CN(C)Cc1nccn1-c1ccc(N2CCC(NS(=O)(=O)c3ccc4cc(Cl)ccc4c3)C2=O)c(F)c1", "note": "(configuration not stated)", "values": [{"measurement": "logD", "setting": "[1]", "value": 2.55}]}
{"smiles": "CN(C)Cc1nccn1-c1ccc(N2CCC(NS(=O)(=O)/C=C/c3ccc(Cl)s3)C2=O)c(F)c1", "note": "(configuration not stated)", "values": [{"measurement": "logD", "setting": "[1]", "value": 2.54}, {"measurement": "half-life", "setting": "[2]", "value": 60, "unit": "min"}, {"measurement": "clearance", "setting": "[3]", "value": 13, "unit": "mL/min/kg"}, {"measurement": "Vd", "setting": "[4]", "value": 0.6, "unit": "L/kg"}, {"measurement": "bioavailability", "setting": "[5]", "value": 52, "unit": "%"}, {"measurement": "pKa", "setting": "[6]", "value": 7.26}]}
{"smiles": "CN(C)Cc1nccn1-c1ccc(N2CCC(NS(=O)(=O)c3ccc4c(Cl)c[nH]c4c3)C2=O)c(F)c1", "note": "(configuration not stated)", "values": [{"measurement": "logD", "setting": "[1]", "value": 1.98}]}
{"smiles": "CN(C)Cc1cn(-c2ccc(N3CCC(NS(=O)(=O)c4cc5ccc(Cl)cc5s4)C3=O)c(F)c2)cn1", "note": "(configuration not stated)", "values": [{"measurement": "logD", "setting": "[1]", "value": 1.82}]}
{"smiles": "CCN(C)Cc1nccn1-c1ccc(N2CCC(NS(=O)(=O)/C=C/c3ccc(Cl)s3)C2=O)c(F)c1", "note": "(configuration not stated)", "values": [{"measurement": "logD", "setting": "[1]", "value": 2.48}]}
{"smiles": "CN(C)Cc1nccn1-c1ccc(N2CCC(NS(=O)(=O)c3cc4cc(Cl)ccc4s3)C2=O)c(F)c1", "note": "(configuration not stated)", "values": [{"measurement": "logD", "setting": "[1]", "value": 2.59}]}
{"smiles": "C/C(=C\\S(=O)(=O)NC1CCN(c2ccc(-n3cncc3CN(C)C)cc2F)C1=O)c1ccc(Cl)s1", "note": "(configuration not stated)", "values": [{"measurement": "logD", "setting": "[1]", "value": 2.31}]}
{"smiles": "CN(C)Cc1nccn1-c1ccc(N2CCC(NS(=O)(=O)c3cc4ccc(Cl)cc4s3)C2=O)c(F)c1", "note": "(configuration not stated)", "values": [{"measurement": "logD", "setting": "[1]", "value": 2.58}]}
{"smiles": "CN(C)Cc1nccn1-c1ccc(N2CCC(NS(=O)(=O)CCc3ccc(Cl)s3)C2=O)c(F)c1", "note": "(configuration not stated)", "values": [{"measurement": "logD", "setting": "[1]", "value": 2.32}, {"measurement": "half-life", "setting": "[2]", "value": 48, "unit": "min"}, {"measurement": "clearance", "setting": "[3]", "value": 39, "unit": "mL/min/kg"}, {"measurement": "Vd", "setting": "[4]", "value": 1.1, "unit": "L/kg"}, {"measurement": "bioavailability", "setting": "[5]", "value": 10, "unit": "%"}]}
{"smiles": "CN(C)Cc1ccnn1-c1ccc(N2CCC(NS(=O)(=O)c3cc4ccc(Cl)cc4s3)C2=O)c(F)c1", "note": "(configuration not stated)", "values": [{"measurement": "logD", "setting": "[1]", "value": 3.35}]}
{"smiles": "C/C(=C\\S(=O)(=O)NC1CCN(c2ccc(-n3ccc(CN(C)C)n3)cc2F)C1=O)c1ccc(Cl)s1", "note": "(configuration not stated)", "values": [{"measurement": "logD", "setting": "[1]", "value": 2.2}]}
{"smiles": "CC(C)N(C)Cc1nccn1-c1ccc(N2CCC(NS(=O)(=O)/C=C/c3ccc(Cl)s3)C2=O)c(F)c1", "note": "(configuration not stated)", "values": [{"measurement": "logD", "setting": "[1]", "value": 2.7}]}
